Measurements reported in ChEMBL document CHEMBL4339192, “De Novo Designed Amphipathic α-Helical Antimicrobial Peptides Incorporating Dab and Dap Residues on the Polar Face To Treat the Gram-Negative Pathogen, Acinetobacter baumannii” (J Med Chem, 2019).
Values after ≈ are worked out from the molar mass of the structure shown. Where a SMILES comes first, the peptide text is derived from it. [ ]: non-standard residue; d: D form. dOrn = NCCC[C@@H](N)C(=O)O

Tests used:
Type in all cases: functional
Acinetobacter baumannii [1] = test: Antibacterial activity against Acinetobacter baumannii 649 measured after 24 hrs by microtiter dilution method; conditions: Acinetobacter baumannii, 649, 24 h
Procedure, shortened: (§1)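 Broth microdilution in Mueller-Hinton (MH) medium. […] Plates were incubated 24 h at 37 °C. MIC was the lowest peptide concentration that inhibited growth, based on three sets of replicates.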

Acinetobacter baumannii [2] = test: Antibacterial activity against polymyxin B/colistin-resistant Acinetobacter baumannii M89951 measured after 24 hrs by microtiter dilution method; conditions: M89951, 24 h; procedure, shortened: as §1
Acinetobacter baumannii [3] = test: Antibacterial activity against Acinetobacter baumannii 649 measured after 24 hrs in presence of 25% human serum by microtiter dilution method; conditions: Acinetobacter baumannii, 649, 24 h
Procedure, shortened: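 Blood strain 649 was tested by MH broth microdilution with and without 25% (v/v) human serum added to the medium. The test used a final inoculum of 5 × 10^5 cfu/mL and incubation at 37 °C. The ratio is the MIC in serum over the MIC in MH alone.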

Acinetobacter baumannii [4] = test: Antibacterial activity against polymyxin B/colistin-resistant Acinetobacter baumannii M89952 measured after 24 hrs by microtiter dilution method; conditions: M89952, 24 h; procedure, shortened: as §1
Acinetobacter baumannii [5] = test: Antibacterial activity against polymyxin B/colistin-resistant Acinetobacter baumannii M89941 measured after 24 hrs by microtiter dilution method; conditions: M89941, 24 h; procedure, shortened: as §1
Acinetobacter baumannii [6] = test: Antibacterial activity against polymyxin B/colistin-resistant Acinetobacter baumannii M89953 measured after 24 hrs by microtiter dilution method; conditions: M89953, 24 h; procedure, shortened: as §1
Acinetobacter baumannii [7] = test: Antibacterial activity against polymyxin B/colistin-resistant Acinetobacter baumannii M89955 measured after 24 hrs by microtiter dilution method; conditions: M89955, 24 h; procedure, shortened: as §1
Acinetobacter baumannii [8] = test: Antibacterial activity against polymyxin B/colistin-resistant Acinetobacter baumannii M89949 measured after 24 hrs by microtiter dilution method; conditions: M89949, 24 h; procedure, shortened: as §1
Acinetobacter baumannii [9] = test: Antibacterial activity against polymyxin B/colistin-resistant Acinetobacter baumannii M89963 measured after 24 hrs by microtiter dilution method; conditions: M89963, 24 h; procedure, shortened: as §1
Acinetobacter baumannii [10] = test: Antibacterial activity against Acinetobacter baumannii isolate 1035166 measured after 24 hrs by microtiter dilution method; conditions: isolate 1035166, 24 h; procedure, shortened: as §1
Acinetobacter baumannii [11] = test: Antibacterial activity against Acinetobacter baumannii isolate 1018887 measured after 24 hrs by microtiter dilution method; conditions: isolate 1018887, 24 h; procedure, shortened: as §1
Acinetobacter baumannii [12] = test: Antibacterial activity against Acinetobacter baumannii isolate 963618 measured after 24 hrs by microtiter dilution method; conditions: isolate 963618, 24 h; procedure, shortened: as §1
Acinetobacter baumannii [13] = test: Antibacterial activity against Acinetobacter baumannii isolate 952654 measured after 24 hrs by microtiter dilution method; conditions: isolate 952654, 24 h; procedure, shortened: as §1
Acinetobacter baumannii [14] = test: Antibacterial activity against Acinetobacter baumannii isolate 961997 measured after 24 hrs by microtiter dilution method; conditions: isolate 961997, 24 h; procedure, shortened: as §1
Acinetobacter baumannii [15] = test: Antibacterial activity against Acinetobacter baumannii isolate 1001611 measured after 24 hrs by microtiter dilution method; conditions: isolate 1001611, 24 h; procedure, shortened: as §1
Acinetobacter baumannii [16] = test: Antibacterial activity against Acinetobacter baumannii isolate 1007660 measured after 24 hrs by microtiter dilution method; conditions: isolate 1007660, 24 h; procedure, shortened: as §1
Acinetobacter baumannii [17] = test: Antibacterial activity against Acinetobacter baumannii isolate 963659 measured after 24 hrs by microtiter dilution method; conditions: isolate 963659, 24 h; procedure, shortened: as §1
Acinetobacter baumannii [18] = test: Antibacterial activity against Acinetobacter baumannii isolate 9383370 measured after 24 hrs by microtiter dilution method; conditions: isolate 9383370, 24 h; procedure, shortened: as §1
Acinetobacter baumannii [19] = test: Antibacterial activity against Acinetobacter baumannii isolate 1035794 measured after 24 hrs by microtiter dilution method; conditions: isolate 1035794, 24 h; procedure, shortened: as §1
Acinetobacter baumannii [20] = test: Antibacterial activity against Acinetobacter baumannii isolate 1021371 measured after 24 hrs by microtiter dilution method; conditions: isolate 1021371, 24 h; procedure, shortened: as §1
Acinetobacter baumannii [21] = test: Antibacterial activity against Acinetobacter baumannii isolate 968886 measured after 24 hrs by microtiter dilution method; conditions: isolate 968886, 24 h; procedure, shortened: as §1
Acinetobacter baumannii [22] = test: Antibacterial activity against Acinetobacter baumannii isolate 1002956 measured after 24 hrs by microtiter dilution method; conditions: isolate 1002956, 24 h; procedure, shortened: as §1
Acinetobacter baumannii [23] = test: Antibacterial activity against Acinetobacter baumannii isolate 1010245 measured after 24 hrs by microtiter dilution method; conditions: isolate 1010245, 24 h; procedure, shortened: as §1
Acinetobacter baumannii [24] = test: Antibacterial activity against Acinetobacter baumannii isolate 977751 measured after 24 hrs by microtiter dilution method; conditions: isolate 977751, 24 h; procedure, shortened: as §1
Acinetobacter baumannii [25] = test: Antibacterial activity against Acinetobacter baumannii isolate 1017395 measured after 24 hrs by microtiter dilution method; conditions: isolate 1017395, 24 h; procedure, shortened: as §1
Acinetobacter baumannii [26] = test: Antibacterial activity against Acinetobacter baumannii isolate 965463 measured after 24 hrs by microtiter dilution method; conditions: isolate 965463, 24 h; procedure, shortened: as §1
Acinetobacter baumannii [27] = test: Antibacterial activity against Acinetobacter baumannii isolate 964304 measured after 24 hrs by microtiter dilution method; conditions: isolate 964304, 24 h; procedure, shortened: as §1
Acinetobacter baumannii [28] = test: Antibacterial activity against Acinetobacter baumannii isolate 1010282 measured after 24 hrs by microtiter dilution method; conditions: isolate 1010282, 24 h; procedure, shortened: as §1

Compound | MIC (Acinetobacter baumannii [1]) | MIC (Acinetobacter baumannii [2]) | MIC (Acinetobacter baumannii [3]) | MIC (Acinetobacter baumannii [4]) | MIC (Acinetobacter baumannii [5]) | MIC (Acinetobacter baumannii [6]) | MIC (Acinetobacter baumannii [7]) | MIC (Acinetobacter baumannii [8]) | MIC (Acinetobacter baumannii [9]) | also measured
CC(=O)N[C@H](CCCCN)C(=O)N[C@H](CC(C)C)C(=O)N[C@H](CCCNC(=N)N)C(=O)N[C@H](CO)C(=O)N[C@H](CC(C)C)C(=O)N[C@H](CC(C)C)C(=O)N[C@H](CCCNC(=N)N)C(=O)N[C@@H](C(=O)N[C@H](CC(C)C)C(=O)N[C@H](CO)C(=O)N[C@H](CCCNC(=N)N)C(=O)N[C@H](C)C(=O)N[C@H](CCCCN)C(=O)N[C@H](C)C(=O)N[C@H](C)C(=O)N[C@H](CCCCN)C(=O)N[C@H](CC(C)C)C(=O)N[C@H](CCCNC(=N)N)C(=O)N[C@@H](C(=O)N[C@H](CC(C)C)C(=O)N[C@H](CC(C)C)C(=O)N[C@H](CCCNC(=N)N)C(=O)N[C@H](C)C(=O)N[C@H](CC(C)C)C(=O)N[C@H](CO)C(=O)N[C@H](CCCNC(=N)N)C(N)=O)[C@H](C)O)[C@H](C)O (Ac-[dK][dL][dR][dS][dL][dL][dR][dT][dL][dS][dR][dA][dK][dA][dA][dK][dL][dR][dT][dL][dL][dR][dA][dL][dS][dR]-NH2) | 0.7 µM (≈ 2.12 µg/mL) | 0.7 µM (≈ 2.12 µg/mL) | 1.3 µM | 0.7 µM (≈ 2.12 µg/mL) | 1.3 µM (≈ 3.94 µg/mL) | 0.7 µM (≈ 2.12 µg/mL) | 0.7 µM (≈ 2.12 µg/mL) |  |  | 
CC(=O)N[C@H](CCCCN)C(=O)N[C@H](CC(C)C)C(=O)N[C@H](CCCN)C(=O)N[C@H](CO)C(=O)N[C@H](CC(C)C)C(=O)N[C@H](CC(C)C)C(=O)N[C@H](CCCN)C(=O)N[C@@H](C(=O)N[C@H](CC(C)C)C(=O)N[C@H](CO)C(=O)N[C@H](CCCN)C(=O)N[C@H](C)C(=O)N[C@H](CCCCN)C(=O)N[C@H](C)C(=O)N[C@H](C)C(=O)N[C@H](CCCCN)C(=O)N[C@H](CC(C)C)C(=O)N[C@H](CCCN)C(=O)N[C@@H](C(=O)N[C@H](CC(C)C)C(=O)N[C@H](CC(C)C)C(=O)N[C@H](CCCN)C(=O)N[C@H](C)C(=O)N[C@H](CC(C)C)C(=O)N[C@H](CO)C(=O)N[C@H](CCCN)C(N)=O)[C@H](C)O)[C@H](C)O (Ac-[dK][dL][dOrn][dS][dL][dL][dOrn][dT][dL][dS][dOrn][dA][dK][dA][dA][dK][dL][dOrn][dT][dL][dL][dOrn][dA][dL][dS][dOrn]-NH2) | 0.4 µM (≈ 1.11 µg/mL) | 0.7 µM (≈ 1.95 µg/mL) |  |  | 0.7 µM (≈ 1.95 µg/mL) | 0.4 µM (≈ 1.11 µg/mL) | 0.4 µM (≈ 1.11 µg/mL) | 0.7 µM (≈ 1.95 µg/mL) | 0.4 µM (≈ 1.11 µg/mL) | 
CC(=O)N[C@H](CCCCN)C(=O)N[C@H](CC(C)C)C(=O)N[C@H](CCCCN)C(=O)N[C@H](CO)C(=O)N[C@H](CC(C)C)C(=O)N[C@H](CC(C)C)C(=O)N[C@H](CCCCN)C(=O)N[C@@H](C(=O)N[C@H](CC(C)C)C(=O)N[C@H](CO)C(=O)N[C@H](CCCCN)C(=O)N[C@H](C)C(=O)N[C@H](CCCCN)C(=O)N[C@H](C)C(=O)N[C@H](C)C(=O)N[C@H](CCCCN)C(=O)N[C@H](CC(C)C)C(=O)N[C@H](CCCCN)C(=O)N[C@@H](C(=O)N[C@H](CC(C)C)C(=O)N[C@H](CC(C)C)C(=O)N[C@H](CCCCN)C(=O)N[C@H](C)C(=O)N[C@H](CC(C)C)C(=O)N[C@H](CO)C(=O)N[C@H](CO)C(N)=O)[C@H](C)O)[C@H](C)O (Ac-[dK][dL][dK][dS][dL][dL][dK][dT][dL][dS][dK][dA][dK][dA][dA][dK][dL][dK][dT][dL][dL][dK][dA][dL][dS][dS]-NH2) | 0.7 µM (≈ 1.98 µg/mL) | 0.7 µM (≈ 1.98 µg/mL) | 0.7 µM | 0.7 µM (≈ 1.98 µg/mL) | 0.7 µM (≈ 1.98 µg/mL) | 1.5 µM (≈ 4.24 µg/mL) | 0.7 µM (≈ 1.98 µg/mL) | 0.7 µM (≈ 1.98 µg/mL) | 0.7 µM (≈ 1.98 µg/mL) | MIC (Acinetobacter baumannii [10]): 1.4 µM (≈ 3.95 µg/mL); MIC (Acinetobacter baumannii [11]): 1.4 µM (≈ 3.95 µg/mL); MIC (Acinetobacter baumannii [12]): 0.7 µM (≈ 1.98 µg/mL); MIC (Acinetobacter baumannii [13]): 1.4 µM (≈ 3.95 µg/mL); MIC (Acinetobacter baumannii [14]): 1.4 µM (≈ 3.95 µg/mL); MIC (Acinetobacter baumannii [15]): 0.7 µM (≈ 1.98 µg/mL); MIC (Acinetobacter baumannii [16]): 0.7 µM (≈ 1.98 µg/mL); MIC (Acinetobacter baumannii [17]): 1.4 µM (≈ 3.95 µg/mL); MIC (Acinetobacter baumannii [18]): 0.7 µM (≈ 1.98 µg/mL); MIC (Acinetobacter baumannii [19]): 1.4 µM (≈ 3.95 µg/mL); MIC (Acinetobacter baumannii [20]): 1.4 µM (≈ 3.95 µg/mL); MIC (Acinetobacter baumannii [21]): 0.7 µM (≈ 1.98 µg/mL); MIC (Acinetobacter baumannii [22]): 0.7 µM (≈ 1.98 µg/mL); MIC (Acinetobacter baumannii [23]): 0.7 µM (≈ 1.98 µg/mL); MIC (Acinetobacter baumannii [24]): 0.7 µM (≈ 1.98 µg/mL); MIC (Acinetobacter baumannii [25]): 1.4 µM (≈ 3.95 µg/mL); MIC (Acinetobacter baumannii [26]): 0.7 µM (≈ 1.98 µg/mL); MIC (Acinetobacter baumannii [27]): 1.4 µM (≈ 3.95 µg/mL); MIC (Acinetobacter baumannii [28]): 1.4 µM (≈ 3.95 µg/mL)
